Data as given in ChEMBL document CHEMBL1145995, “Tricyclic benzimidazoles as potent poly(ADP-ribose) polymerase-1 inhibitors” (J Med Chem, 2003).
pKi: −log10 of the molar value.

Assays:
[1] = target: T1, Poly [ADP-ribose] polymerase 1 (Homo sapiens, UniProt P09874); assay: Inhibitory activity against human full length Poly (ADP-ribose) polymerase 1 at 100 uM
Procedure, shortened: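 Human full-length PARP-1 enzyme assay. Tested at a single concentration of 100 μM, reported as percent inhibition instead of a Ki value.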

[2] = system: A549; assay: Enhancement factor of 200 uM temozolomide by 0.4 uM PARP inhibitor in A549 cells
[3] = system: A549; assay: Concentration that gives 50% growth inhibition (topotecan alone/ (topotecan + 0.4 uM of compound)) in A549 cells; assay type: functional, Homo sapiens
Procedure, shortened: (§1)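 A549 cells exposed to temozolomide (TM) or topotecan (TP), each with or without 0.4 μM PARP inhibitor. […] PF50 = GI50 of cytotoxic agent alone ÷ GI50 with inhibitor. Values are the average of two independent experiments.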

[4] = system: A549; assay: Concentration that gives 50% growth inhibition (temozolomide alone/ (temozolomide + 0.4 uM of compound)) in A549 cells; assay type: functional, Homo sapiens; procedure, shortened: as §1
[5] = system: A549; assay: Effect on NAD+ depletion (% remaining versus vehicle control) in presence of MNNG (25 uM) at 0.15 uM compound concentration in A549 cells; assay type: functional, Homo sapiens
Procedure, shortened: (§2)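 A549 cells treated with vehicle, with 25 μM MNNG (subtoxic DNA alkylation), or with 25 μM MNNG plus inhibitor at 0.006–11 μM. Cellular NAD+ measured by an enzyme recycling method and expressed as % remaining relative to vehicle-treated cells without DNA damage.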

[6] = system: A549; assay: Effect on NAD+ depletion (% remaining versus vehicle control) in presence of MNNG (25 uM) at 0.4 uM compound concentration in A549 cells; assay type: functional, Homo sapiens; procedure, shortened: as §2
[7] = system: LoVo; assay: Potentiation of topotecan in LoVo cells by 0.40 uM compound (TP); assay type: functional, Homo sapiens
[8] = system: A549; assay: Concentration that gives 50% growth inhibition in A549 cells, activity expressed as PF50 (TP) at 0.4 uM; assay type: functional, Homo sapiens
Procedure, shortened: (§3)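 A549 cells given topotecan alone or together with the PARP inhibitor at the listed concentration. PF50 (TP) = GI50 of topotecan alone ÷ GI50 of topotecan with inhibitor.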

[9] = system: A549; assay: Percent ADP-ribose polymer formation in presence of MNNG (25 uM) at 0..15 uM compound concentration in A549 cells; assay type: functional, Homo sapiens
Procedure, shortened: (§4)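 A549 cells treated with vehicle, with 25 μM MNNG, or with 25 μM MNNG plus inhibitor at 0.006–11 μM. ADP-ribose polymer quantified by HPLC and expressed as % of the polymer formed with 25 μM MNNG alone.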

[10] = system: A549; assay: Effect on NAD+ depletion (% remaining versus vehicle control) in presence of MNNG (25 uM) at 11 uM compound concentration in A549 cells; assay type: functional, Homo sapiens; procedure, shortened: as §2
[11] = system: LoVo; assay: Concentration that gives 50% growth inhibition in LoVo cells, activity expressed as GI50; assay type: functional; conditions: Homo sapiens
[12] = system: A549; assay: Percent ADP-ribose polymer formation in presence of MNNG (25 uM) at 0..4 uM compound concentration in A549 cells; assay type: functional, Homo sapiens; procedure, shortened: as §4
[13] = system: A549; assay: Percent ADP-ribose polymer formation in presence of MNNG (25 uM) at 11 uM compound concentration in A549 cells; assay type: functional, Homo sapiens; procedure, shortened: as §4
[14] = system: A549; assay: Effect on NAD+ depletion (% remaining versus vehicle control) in presence of MNNG (25 uM) at 0.006 uM compound concentration in A549 cells; assay type: functional, Homo sapiens; procedure, shortened: as §2
[15] = system: A549; assay: Concentration that gives 50% growth inhibition in A549 cells, activity expressed as PF50 (TP) at 0.006 uM; assay type: functional, Homo sapiens; procedure, shortened: as §3
[16] = system: A549; assay: Concentration that gives 50% growth inhibition in A549 cells, activity expressed as PF50 (TP) at 0.15 uM; assay type: functional, Homo sapiens; procedure, shortened: as §3
[17] = system: A549; assay: Concentration that gives 50% growth inhibition in A549 cells, activity expressed as PF50 (TP) at 0.03 uM; assay type: functional, Homo sapiens; procedure, shortened: as §3
[18] = system: LoVo; assay: Potentiation of temozolomide in LoVo cells by 0.40 uM compound (TM); assay type: functional, Homo sapiens
[19] = system: A549; assay: Effect on NAD+ depletion (% remaining versus vehicle control) in presence of MNNG (25 uM) at 0.03 uM compound concentration in A549 cells; assay type: functional, Homo sapiens; procedure, shortened: as §2
[20] = system: A549; assay: Percent ADP-ribose polymer formation in presence of MNNG (25 uM) at 0..006 uM compound concentration in A549 cells; assay type: functional, Homo sapiens; procedure, shortened: as §4
[21] = system: A549; assay: Percent ADP-ribose polymer formation in presence of MNNG (25 uM) at 0..03 uM compound concentration in A549 cells; assay type: functional, Homo sapiens; procedure, shortened: as §4
[22] = system: LoVo; assay: Potentiation of topotecan in LoVo cells, by 0.40 uM compound (TP); assay type: functional, Homo sapiens
[23] = target: T1, Poly [ADP-ribose] polymerase 1; assay: Inhibitory activity against human full length Poly (ADP-ribose) polymerase 1
[24] = system: A549; assay: Concentration that gives 50% growth inhibition in A549 cells, activity expressed as PF50 (TM); assay type: functional, Homo sapiens; procedure, shortened: as §1

T1 sequence (P09874 whole entry): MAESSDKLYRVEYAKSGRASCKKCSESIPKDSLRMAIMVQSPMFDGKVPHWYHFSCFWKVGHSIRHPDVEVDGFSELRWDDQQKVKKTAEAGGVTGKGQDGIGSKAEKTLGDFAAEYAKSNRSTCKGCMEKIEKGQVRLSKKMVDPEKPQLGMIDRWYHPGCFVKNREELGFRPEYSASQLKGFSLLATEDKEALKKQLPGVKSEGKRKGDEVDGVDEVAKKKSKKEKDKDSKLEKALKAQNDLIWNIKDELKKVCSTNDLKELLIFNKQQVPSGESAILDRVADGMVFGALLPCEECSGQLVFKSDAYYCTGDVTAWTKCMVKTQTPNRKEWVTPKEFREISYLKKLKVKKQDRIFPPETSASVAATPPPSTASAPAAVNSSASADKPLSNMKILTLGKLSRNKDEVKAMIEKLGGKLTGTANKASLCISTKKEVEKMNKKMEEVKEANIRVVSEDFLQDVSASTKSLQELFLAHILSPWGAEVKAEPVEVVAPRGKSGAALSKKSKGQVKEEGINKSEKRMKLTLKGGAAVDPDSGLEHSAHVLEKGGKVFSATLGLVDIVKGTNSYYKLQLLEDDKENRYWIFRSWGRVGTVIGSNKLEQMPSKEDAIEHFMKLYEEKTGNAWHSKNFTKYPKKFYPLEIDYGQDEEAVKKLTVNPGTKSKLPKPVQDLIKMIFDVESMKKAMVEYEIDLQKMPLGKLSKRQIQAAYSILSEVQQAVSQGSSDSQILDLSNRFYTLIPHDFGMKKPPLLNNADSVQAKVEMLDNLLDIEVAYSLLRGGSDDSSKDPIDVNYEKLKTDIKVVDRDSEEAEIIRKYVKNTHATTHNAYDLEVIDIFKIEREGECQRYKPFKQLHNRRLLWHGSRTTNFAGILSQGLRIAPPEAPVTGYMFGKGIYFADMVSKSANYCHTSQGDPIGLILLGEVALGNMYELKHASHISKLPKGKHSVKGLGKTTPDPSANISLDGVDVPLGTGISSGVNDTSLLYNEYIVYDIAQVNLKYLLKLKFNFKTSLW

With CN1CCn2c(-c3cccc4ccccc34)nc3cccc(c32)C1=O the inhibition [1] was 40% and the EF200 [2] was 1.1.
O=C1NCCn2c(-c3cccc(CO)c3)nc3cccc1c32 gave an EF200 [2] of 1.2.
O=C1NCCn2c(-c3cccc4ccccc34)nc3cccc1c32 gave a PF50 [3] of 1.4.
Work on CN(C)Cc1ccc(-c2nc3cccc4c3n2CCNC4=O)cc1 yielded a PF50 [4] of 2.2, a Remaining [5] of 85% and a Remaining [6] of 88%. The PF50 [3] was 2, the PF50 [7] was 1.7 and the PF50 [8] was 2.3. For the same compound, the Formation [9] was 20%, the Remaining [10] was 99% and the GI50 [11] was 11.2 µM. The Formation [12] was 13%, the Formation [13] was 5.5% and the Remaining [14] was 65%. It also gave a PF50 [15] of 1.6, a PF50 [16] of 2.1 and a PF50 [17] of 1.9. It also gave a PF50 [18] of 5.4, a Remaining [19] of 75% and a Formation [20] of 85%. The Formation [21] was 38%.
O=C1NCCn2c(-c3ccc(Cl)cc3)nc3cccc1c32 gave a PF50 [22] of 1.5, a PF50 [4] of 1.5 and a PF50 [3] of 2. For the same compound, the GI50 [11] was 7.9 µM and the PF50 [18] was 2.1.
O=C1NCCn2c(-c3ccccc3Cl)nc3cccc1c32 gave a PF50 [3] of 1.3.
O=C1NCCn2c(-c3ccccc3)nc3cccc1c32 gave a PF50 [3] of 1.5.
O=C1NCCn2c(-c3cccc(C(F)(F)F)c3)nc3cccc1c32 showed a PF50 [3] of 1.7.
Cc1nc2cccc3c2n1CCNC3=O gave a PF50 [3] of 1.2, a pKi [23] of 7.35 and a PF50 [24] of 1.1.
O=C1NCCn2c(-c3ccc(CO)cc3)nc3cccc1c32 showed an EF200 [2] of 1.5.
Work on CN(C)Cc1cccc(-c2nc3cccc4c3n2CCNC4=O)c1 yielded a PF50 [22] of 1.5, a PF50 [4] of 1.4 and a PF50 [3] of 1.8. For the same compound, the GI50 [11] was > 50 µM and the PF50 [18] was 2.
